Activity calls are given as the source filed them. The calls are words filed in the database; no cut-off is given here.
Columns and labels:
Neutrophil [1] = assay: Reduction of calcium influx in CXCL2/MIP2-induced mouse bone marrow neutrophils at 10 uM measured after 30 mins by Fluo 3-AM dye-based analysis; assay type: functional, cell-based
In short: (§1)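 Bone marrow neutrophils (1 × 10^6/mL) loaded with Fluo 3-AM for 40 min at 37 °C, 5% CO2, then incubated 30 min with 10 μM. Plated at 2 × 10^5 cells/well. CXCL2/MIP-2 (30 ng/mL) or LTB4 added automatically in a FlexStation 3 microplate reader and calcium influx fluorescence recorded.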

BMDM [2] = assay: Antiinflammatory activity in LPS-stimulated mouse bone marrow macrophages assessed as reduction in CXCL2/MIP-2 release at 1 to 10 uM pre-incubated for 30 mins prior LPS challenge measured after 4 hrs by ELISA; assay type: functional, cell-based
In short: (§2)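 Femur/tibia bone marrow cells differentiated 7 days at 37 °C, 5% CO2 in RPMI with 10% FBS, penicillin, L-glutamine and 20% L929 supernatant. Macrophages seeded at 2 × 10^5/well and adhered 2 h. Pre-treated 30 min (1, 3 or 10 μM), then LPS 10 ng/mL for 4 h. Supernatant CXCL1/KC and CXCL2/MIP-2 measured by ELISA (pg/mL).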

Neutrophil [3] = assay: Induction of apoptosis in mouse bone marrow neutrophils assessed as late apoptotic cells at 10 uM measured after 4 hrs by Annexin V-FITC/propidium iodide staining-based flow cytometry (reference value: 4.8 %); assay type: cell-based
Neutrophil [4] = assay: Induction of apoptosis in mouse bone marrow neutrophils assessed as necrotic cells at 10 uM measured after 4 hrs by Annexin V-FITC/propidium iodide staining-based flow cytometry (reference value: 0.898 %); assay type: cell-based
Neutrophil [5] = assay: Induction of apoptosis in mouse bone marrow neutrophils assessed as early apoptotic cells at 10 uM measured after 4 hrs by Annexin V-FITC/propidium iodide staining-based flow cytometry (reference value: 3.49 %); assay type: cell-based
Mus musculus [6] = assay: Antiinflammatory activity in C57BL/6 mouse assessed as reduction in CXCL1/KC release in peritoneal cavity at 10 mg/kg, sc dosed 30 mins prior mBSA challenge measured after 3 hrs post mBSA challenge by ELISA; assay type: functional, organism-based
In short: (§3)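 Male SPF C57BL/6 mice (20−22 g) given sc vehicle or test agent 30 min before ip LPS (300 ng/cavity, in saline) or mBSA (30 μg/cavity) in mBSA-immunized mice. Peritoneal fluid collected after 1.5 or 3 h. TNF-α, IL-1β, CXCL1/KC and CXCL2/MIP-2 measured by ELISA, expressed as pg/mL. Mean ± SEM, n = 4−5, Tukey's test.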

Neutrophil [7] = assay: Effect on CXCR2 expression in mouse bone marrow neutrophils at 10 uM measured after 1.5 hrs by flow cytometric analysis; assay type: functional, cell-based
In short: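 Percoll-isolated (72%/65%) bone marrow neutrophils (1 × 10^6 cells/mL, ~95% pure) incubated 1.5 h with 10 μM. Stained 20 min at 4 °C with APC-anti-Ly6G (1:200) and PE-anti-CXCR2 (1:50). Fixed in PBS/2% formaldehyde; two-color flow cytometry. Mean ± SEM, n = 3−4.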

Mus musculus [8] = assay: Antiinflammatory activity in C57BL/6 mouse assessed as reduction in TNFalpha release in peritoneal cavity at 10 mg/kg, sc dosed 30 mins prior LPS challenge measured after 1.5 hrs post LPS challenge by ELISA
Mus musculus [9] = assay: Antiinflammatory activity in C57BL/6 mouse assessed as reduction in LPS-induced leukocyte rolling in mesenteric venules at 10 mg/kg, dosed 30 mins prior LPS-challenge measured by intravital microscopy
Mus musculus [10] = assay: Antiinflammatory activity in C57BL/6 mouse assessed as reduction in LPS-induced leukocyte adhesion in mesenteric venules at 10 mg/kg, sc dosed 30 mins prior LPS-challenge measured after 2 to 4 hrs post LPS challenge by intravital microscopy; assay type: functional, organism-based
In short: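 Mice dosed sc 30 min before ip LPS (300 ng/cavity). Animals anesthetized 2 or 4 h after the stimulus and mesentery exposed on a 37 °C thermostatted plate. Post-capillary venules of 10−18 μm diameter imaged. Rolling leukocytes counted over 10 min; cells stationary >30 s scored adherent. Five fields per animal. Mean ± SEM, n = 4−5.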

BMDM [11] = assay: Antiinflammatory activity in LPS-stimulated mouse bone marrow macrophages assessed as reduction in CXCL1/KC release at 1 to 10 uM pre-incubated for 30 mins prior LPS challenge measured after 4 hrs by ELISA; assay type: functional, cell-based; in short: as §2
Mus musculus [12] = assay: Antiinflammatory activity in specific-pathogen free C57BL/6 mouse assessed as reduction in LPS-induced neutrophil migration in peritoneal activity at 10 mg/kg, sc dosed 15 mins prior LPS challenge measured after 6 hrs post LPS challenge by optical microscopic analysis; assay type: functional, organism-based
In short: (§4)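 Wild-type C57BL/6 or iNOS−/− male mice dosed sc (10 mg/kg), then ip LPS (300 ng/cavity) 15 min later. Killed at 6 h; peritoneal cavity washed. Total and differential cell counts done. Mean ± SEM, n = 4−5, Tukey's test.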

Mus musculus [13] = assay: Antiinflammatory activity in C57BL/6 mouse assessed as reduction in CXCL1/KC release in peritoneal cavity at 10 mg/kg, sc dosed 30 mins prior LPS challenge measured after 3 hrs post LPS challenge by ELISA; assay type: functional, organism-based; in short: as §3
[14] = Induction of apoptosis in mouse bone marrow macrophages assessed as viable cells at 10 uM measured after 4 hrs by Annexin V-FITC/propidium iodide staining-based flow cytometry (reference value: 92 %); assay type: cell-based, BMDM; details: read-out: Activity
Mus musculus [15] = assay: Antiinflammatory activity in C57BL/6 mouse assessed as reduction in CXCL2/MIP-2 release in peritoneal cavity at 10 mg/kg, sc dosed 30 mins prior mBSA challenge measured after 3 hrs post mBSA challenge by ELISA; assay type: functional, organism-based; in short: as §3
[16] = Induction of apoptosis in mouse bone marrow macrophages assessed as early apoptotic cells at 10 uM measured after 4 hrs by Annexin V-FITC/propidium iodide staining-based flow cytometry (reference value: 5.03 %); assay type: cell-based; details: bmdm
Mus musculus [17] = assay: Antiinflammatory activity in C57BL/6 mouse assessed as reduction in CXCL2/MIP-2 release in peritoneal cavity at 10 mg/kg, sc dosed 30 mins prior LPS challenge measured after 3 hrs post LPS challenge by ELISA; assay type: functional, organism-based; in short: as §3
Mus musculus [18] = assay: Antiinflammatory activity in C57BL/6 mouse assessed as reduction in mBSA-induced neutrophil migration in peritoneal activity at 1 to 10 mg/kg, sc dosed 21 days after immunization 15 mins prior to mBSA challenge measured after 6 hrs post mBSA challenge using Neubauer chamber by cell counting method
Neutrophil [19] = assay: Reduction of calcium influx in LTB4-induced mouse bone marrow neutrophils at 10 uM measured after 30 mins by Fluo 3-AM dye-based analysis; assay type: functional, cell-based; in short: as §1
Neutrophil [20] = assay: Reduction in CXCL2/MIP2-induced chemotaxis in mouse bone marrow neutrophils at 3 and 10 uM pre-treated for 30 mins prior CXCL2/MIP2-challenge measured after 60 mins using Boyden's chamber by chemotaxis assay; assay type: functional, cell-based
In short: (§5)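 Percoll-isolated bone marrow neutrophils (1 × 10^6 cells/mL) pre-incubated 30 min at 37 °C, 5% CO2 (1, 3 or 10 μM). Boyden chamber with 5-μm membrane; CXCL2/MIP-2 30 ng/mL or LTB4 in 0.01% RPMI-BSA as chemoattractant, RPMI-BSA as negative control. Migration 60 min. Panotic-stained cells averaged over 5 fields at 1000×; triplicate, n = 3−4.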

Mus musculus [21] = assay: Antiinflammatory activity in C57BL/6 mouse assessed as reduction in LPS-induced neutrophil migration in peritoneal activity at 1 to 10 mg/kg, sc dosed 30 mins prior LPS challenge measured after 6 hrs post LPS challenge using Neubauer chamber by optical microscopic analysis; assay type: functional, organism-based
In short: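 Male SPF C57BL/6 mice (20−22 g) dosed sc (1, 3 or 10 mg/kg) 30 min before ip LPS (300 ng/cavity). Killed at 6 h; cavity washed with 3 mL PBS/1 mM EDTA. Total cells counted in a Neubauer chamber; differential count of 100 cells on Panotic-stained cytospins at 1000×. Neutrophils per cavity, mean ± SEM, n = 4−5.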

Mus musculus [22] = assay: Antiinflammatory activity in C57BL/6 mouse assessed as reduction in IL1-beta release in peritoneal cavity at 10 mg/kg, sc dosed 30 mins prior mBSA challenge measured after 3 hrs post mBSA challenge by ELISA
Mus musculus [23] = organism: Mus musculus; assay: Reduction in LTB4-induced chemotaxis in mouse bone marrow neutrophils at 3 and 10 uM pre-treated for 30 mins prior LTB4-challenge measured after 60 mins using Boyden's chamber by chemotaxis assay; assay type: functional; in short: as §5
Mus musculus [24] = assay: Antiinflammatory activity in iNOS-/- mouse assessed as reduction in LPS-induced neutrophil migration in peritoneal activity at 10 mg/kg, sc dosed 15 mins prior LPS challenge measured after 6 hrs post LPS challenge by optical microscopic analysis; assay type: functional, organism-based; in short: as §4
[25] = Induction of apoptosis in mouse bone marrow neutrophils assessed as viable cells at 10 uM measured after 4 hrs by Annexin V-FITC/propidium iodide staining-based flow cytometry (reference value: 90.8 %); assay type: cell-based, Neutrophil; details: read-out: Activity
[26] = Induction of apoptosis in mouse bone marrow macrophages assessed as late apoptotic cells at 10 uM measured after 4 hrs by Annexin V-FITC/propidium iodide staining-based flow cytometry (reference value: 2.29 %); assay type: cell-based; details: bmdm
[27] = Induction of apoptosis in mouse bone marrow macrophages assessed as necrotic cells at 10 uM measured after 4 hrs by Annexin V-FITC/propidium iodide staining-based flow cytometry (reference value: 0.69 %); assay type: cell-based; details: bmdm

SMILES: COc1ccc([C@H]2COc3cc(O)ccc3C2)c(O)c1
- Activity (Neutrophil [1]): Active
- Activity (BMDM [2]): Active
- Activity (Neutrophil [3]): 2.72%
- Activity (Neutrophil [4]): 0.546%
- Activity (Neutrophil [5]): 2.93%
- Activity (Mus musculus [6]): Active
- Activity (Neutrophil [7]): inactive
- Activity (Mus musculus [8]): inactive
- Activity (Mus musculus [9]): Active
- Activity (Mus musculus [10]): Active
- Activity (BMDM [11]): Active
- Activity (Mus musculus [12]): Active
- Activity (Mus musculus [13]): Active
- viability at 4 h, 10 µM [14]: 89%
- Activity (Mus musculus [15]): Active
- Activity [16]: 6.62%
- Activity (Mus musculus [17]): Active
- Activity (Mus musculus [18]): Active
- Activity (Neutrophil [19]): Active
- Activity (Neutrophil [20]): Active
- Activity (Mus musculus [21]): Active
- Activity (Mus musculus [22]): inactive
- Activity (Mus musculus [23]): Active
- Activity (Mus musculus [24]): Active
- viability at 4 h, 10 µM [25]: 93.8%
- Activity [26]: 3.35%
- Activity [27]: 1.03%

Reference: ChEMBL document CHEMBL4477169, “Vestitol Isolated from Brazilian Red Propolis Inhibits Neutrophils Migration in the Inflammatory Process: Elucidation of the Mechanism of Action” (J Nat Prod, 2016)
